From ChEMBL document CHEMBL2150971, “Selective depletion of mutant p53 by cancer chemopreventive isothiocyanates and their structure-activity relationships” (J Med Chem, 2011)
Active and inactive are the calls of the source. The rule behind the calls is not given here.

How the values were obtained:
[1] = system: Cellular tumor antigen p53 (Homo sapiens), P04637 [R280K]; assay: Induction of p53 R280K mutant depletion in human MDA-MB-231 cells at 10 uM by immunoblot analysis; assay type: cell-based
In short: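 MDA-MB-231 cells treated with 10 µM for 24 h; whole-cell lysates immunoblotted for p53 (DO-1) with β-actin loading control, ECL.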

[2] = system: Cellular tumor antigen p53 (Homo sapiens), P04637 [G245C]; assay: Induction of p53 G245C mutant depletion in human NCI-H596 cells at 20 uM by immunoblot analysis; assay type: cell-based
MDA-MB-231 = assay: Induction of apoptosis in human MDA-MB-231 cells expressing p53 R280K mutant at 10 uM incubated for 24 hrs by FITC/Annexin-V staining method; assay type: functional, cell-based
In short: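 MDA-MB-231 cells at 40–50% confluency treated with DMSO or 10 µM in DMSO for 24 h; washed in cold PBS, stained with FITC-Annexin V and propidium iodide, analysed by flow cytometry; early apoptotic (Annexin V+/PI−) fraction; mean ± SD of three experiments, unequal-variance two-sample t-test.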

[3] = system: Cellular tumor antigen p53 (Homo sapiens), P04637 [G245C]; assay: Induction of covalent cysteine modification at p53 G245C mutant in human NCI-H596 cells at 100 uM incubated for 1 hr by monochlorobimane fluorometric assay; assay type: cell-based
[4] = system: Cellular tumor antigen p53 (Homo sapiens), P04637 [G245C]; assay: Induction of conformational changes in p53 G245C mutant in human NCI-H596 cells at 60 uM incubated for 1 hr at 32 degC by tryptophan fluorescence emission spectroscopy; assay type: cell-based
In short: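 6 µM purified G245C p53 DNA-binding domain incubated 1 h at 32 °C alone, with DMSO or 60 µM agent; intrinsic fluorescence emission 285–400 nm, excitation 280 nm, slit 5 nm, 3 scans averaged.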

[5] = system: Cellular tumor antigen p53 (Homo sapiens), P04637 [G245C]; assay: Induction of p53 G245C mutant depletion in human NCI-H596 cells at 20 uM incubated for 2 hrs by immunoblot analysis; assay type: cell-based
In short: (§1)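 H596 cells (G245C p53), maintained in DMEM or RPMI-1640 with 10% FBS, treated either at 15 µM for varying times up to 24 h or at varying concentrations (10–60 µM) for 2 h; whole-cell lysates, equal protein on SDS gels, PVDF, blotted with p53 DO-1 and β-actin antibodies, ECL.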

[6] = system: Cellular tumor antigen p53 (Homo sapiens), P04637 [G245C]; assay: Induction of p53 G245C mutant depletion in human NCI-H596 cells at 10 uM incubated for 2 hrs by immunoblot analysis; assay type: cell-based; in short: as §1
[7] = system: Cellular tumor antigen p53 (Homo sapiens), P04637 [G245C]; assay: Induction of p53 G245C mutant depletion in human NCI-H596 cells at 15 uM up to 24 hrs by immunoblot analysis; assay type: cell-based; in short: as §1
[8] = system: Cellular tumor antigen p53 (Homo sapiens), P04637 [G245C]; assay: Induction of p53 G245C mutant depletion in human NCI-H596 cells at 60 uM after 2 hrs by immunoblot analysis; assay type: cell-based; in short: as §1

SMILES | Activity [1] | Activity [2] | Activity (MDA-MB-231) | Activity [3] | Activity [4] | Activity [5] | Activity [6] | Activity [7] | Activity [8]
S=C=NCCCCc1ccccc1 | Active | Active | Active |  |  |  |  |  | 
S=C=NCC(c1ccccc1)c1ccccc1 | Active | Active | Active | Active |  |  |  |  | 
S=C=NCc1ccccc1 | Active | Active | Active | Active | Active | Active | Active |  | 
S=C=NCCCc1ccccc1 | Active | Active | Active | Active |  |  |  |  | 
CNCCc1ccccc1 |  | inactive |  |  |  |  |  | inactive | inactive
S=C=NCCCCCc1ccccc1 | Active | Active |  |  |  |  |  |  | 
C[C@@H](N=C=S)c1ccccc1 | inactive | inactive |  |  | Active |  |  |  | 
S=C=NCCCCCCc1ccccc1 | Active | Active |  |  |  |  |  |  | 
